Marks after values point to notes of the source that are not given here.
Assay: Phase I safety and tolerability, weekly
Assay type: in vivo, human
Summary of the method: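 Oral weekly dose escalation followed a 3+3 design (planned 90, 135, 200, 300mg, intermediate doses allowed), then a modified toxicity-probability-interval confirmation stage. A DLT was any drug-related CTCAE v3.0 ≥G4 hematological, ≥G3 febrile neutropenia or ≥G3 non-hematological toxicity. Safety visits, glucose, C-peptide and HbA1c monitoring followed a fixed schedule; AEs were graded by CTCAE v3.0.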

## NC1(c2ccc(-c3nc4ccn5c(=O)[nH]nc5c4cc3-c3ccccc3)cc2)CCC1 [MK-2206]
90mg QW, G1, all cycles
  Anorexia, number of AEs: 0 (0)
  Dermatitis acneiform, number of AEs: 0 (0)
  Diarrhea, number of AEs: 1 (1)
  Dry skin, number of AEs: 0 (0)
  Fatigue, number of AEs: 1 (1)
  Nausea, number of AEs: 0 (0)
  Pruritus, number of AEs: 0 (0)
  Rash (all rash terms collated), number of AEs: 0 (0)
  Stomatitis, number of AEs: 0 (0)
  Vomiting, number of AEs: 1 (1)
90mg QW, G1, cycle 1
  Anorexia, number of AEs: 0 (0)
  Dermatitis acneiform, number of AEs: 0 (0)
  Diarrhea, number of AEs: 1 (1)
  Dry skin, number of AEs: 0 (0)
  Fatigue, number of AEs: 1 (1)
  Nausea, number of AEs: 0 (0)
  Pruritus, number of AEs: 0 (0)
  Rash (all rash terms collated), number of AEs: 0 (0)
  Stomatitis, number of AEs: 0 (0)
  Vomiting, number of AEs: 1 (1)
135mg QW, G1, all cycles
  Anorexia, number of AEs: 0 (0)
  Dermatitis acneiform, number of AEs: 1 (1)
  Diarrhea, number of AEs: 0 (0)
  Dry skin, number of AEs: 0 (0)
  Dysgeusia, number of AEs: 0 (0)
  Fatigue, number of AEs: 0 (0)
  Nausea, number of AEs: 0 (0)
  Pruritus, number of AEs: 1 (1)
  Rash (all rash terms collated), number of AEs: 1 (1)
  Stomatitis, number of AEs: 0 (0)
  Vomiting, number of AEs: 0 (0)
135mg QW, G1, cycle 1
  Anorexia, number of AEs: 0 (0)
  Dermatitis acneiform, number of AEs: 1 (1)
  Diarrhea, number of AEs: 0 (0)
  Dry skin, number of AEs: 0 (0)
  Dysgeusia, number of AEs: 0 (0)
  Fatigue, number of AEs: 0 (0)
  Nausea, number of AEs: 0 (0)
  Pruritus, number of AEs: 1 (1)
  Rash (all rash terms collated), number of AEs: 1 (1)
  Stomatitis, number of AEs: 0 (0)
  Vomiting, number of AEs: 0 (0)
150mg QW, G1, all cycles
  Dermatitis acneiform, number of AEs: 0 (0)
  Diarrhea, number of AEs: 0 (0)
  Dry skin, number of AEs: 0 (0)
  Dysgeusia, number of AEs: 0 (0)
  Fatigue, number of AEs: 0 (0)
  Nausea, number of AEs: 0 (0)
  Pruritus, number of AEs: 0 (0)
  Rash (all rash terms collated), number of AEs: 0 (0)
  Stomatitis, number of AEs: 0 (0)
  Vomiting, number of AEs: 2 (2)
150mg QW, G1, cycle 1
  Dermatitis acneiform, number of AEs: 0 (0)
  Diarrhea, number of AEs: 0 (0)
  Dry skin, number of AEs: 0 (0)
  Dysgeusia, number of AEs: 0 (0)
  Fatigue, number of AEs: 0 (0)
  Nausea, number of AEs: 0 (0)
  Pruritus, number of AEs: 0 (0)
  Rash (all rash terms collated), number of AEs: 0 (0)
  Stomatitis, number of AEs: 0 (0)
  Vomiting, number of AEs: 2 (2)
150mg QW, G2, all cycles
  Anorexia, number of AEs: 0 (0)
  Dermatitis acneiform, number of AEs: 0 (0)
  Diarrhea, number of AEs: 0 (0)
  Dry skin, number of AEs: 0 (0)
  Dysgeusia, number of AEs: 0 (0)
  Fatigue, number of AEs: 0 (0)
  Nausea, number of AEs: 1 (1)
  Pruritus, number of AEs: 0 (0)
  Rash (all rash terms collated), number of AEs: 0 (0)
  Stomatitis, number of AEs: 0 (0)
  Vomiting, number of AEs: 0 (0)
150mg QW, G2, cycle 1
  Anorexia, number of AEs: 0 (0)
  Dermatitis acneiform, number of AEs: 0 (0)
  Diarrhea, number of AEs: 0 (0)
  Dry skin, number of AEs: 0 (0)
  Dysgeusia, number of AEs: 0 (0)
  Fatigue, number of AEs: 0 (0)
  Nausea, number of AEs: 1 (1)
  Pruritus, number of AEs: 0 (0)
  Rash (all rash terms collated), number of AEs: 0 (0)
  Stomatitis, number of AEs: 0 (0)
  Vomiting, number of AEs: 0 (0)
150mg QW, G3, all cycles
  Anorexia, number of AEs: 0 (0)
  Dermatitis acneiform, number of AEs: 0 (0)
  Diarrhea, number of AEs: 0 (0)
  Dry skin, number of AEs: 0 (0)
  Dysgeusia, number of AEs: 0 (0)
  Fatigue, number of AEs: 0 (0)
  Nausea, number of AEs: 0 (0)
  Pruritus, number of AEs: 0 (0)
  Rash (all rash terms collated), number of AEs: 3
  Stomatitis, number of AEs: 0 (0)
  Vomiting, number of AEs: 0 (0)
150mg QW, G3, cycle 1
  Anorexia, number of AEs: 0 (0)
  Dermatitis acneiform, number of AEs: 0 (0)
  Diarrhea, number of AEs: 0 (0)
  Dry skin, number of AEs: 0 (0)
  Dysgeusia, number of AEs: 0 (0)
  Fatigue, number of AEs: 0 (0)
  Nausea, number of AEs: 0 (0)
  Pruritus, number of AEs: 0 (0)
  Stomatitis, number of AEs: 0 (0)
  Vomiting, number of AEs: 0 (0)
150mg QW, G3, cycle 1, dose-limiting toxicity
  Rash (all rash terms collated), number of AEs: 1
200mg QW, G1, all cycles
  Anorexia, number of AEs: 1 (1)
  Dermatitis acneiform, number of AEs: 0 (0)
  Diarrhea, number of AEs: 2 (2)
  Dry skin, number of AEs: 1 (1)
  Dysgeusia, number of AEs: 0 (0)
  Nausea, number of AEs: 4 (4)
  Stomatitis, number of AEs: 2 (2)
  Vomiting, number of AEs: 2 (2)
200mg QW, G1, cycle 1
  Anorexia, number of AEs: 1 (1)
  Dermatitis acneiform, number of AEs: 0 (0)
  Diarrhea, number of AEs: 2 (2)
  Dry skin, number of AEs: 1 (1)
  Dysgeusia, number of AEs: 0 (0)
  Nausea, number of AEs: 4 (4)
  Stomatitis, number of AEs: 2 (2)
  Vomiting, number of AEs: 2 (2)
200mg QW, G2, all cycles
  Anorexia, number of AEs: 0 (0)
  Dermatitis acneiform, number of AEs: 0 (0)
  Diarrhea, number of AEs: 0 (0)
  Dry skin, number of AEs: 0 (0)
  Dysgeusia, number of AEs: 0 (0)
  Fatigue, number of AEs: 1 (1)
  Nausea, number of AEs: 1 (1)
  Rash (all rash terms collated), number of AEs: 4 (4)
  Stomatitis, number of AEs: 0 (0)
  Vomiting, number of AEs: 0 (0)
200mg QW, G2, cycle 1
  Anorexia, number of AEs: 0 (0)
  Dermatitis acneiform, number of AEs: 0 (0)
  Diarrhea, number of AEs: 0 (0)
  Dry skin, number of AEs: 0 (0)
  Dysgeusia, number of AEs: 0 (0)
  Fatigue, number of AEs: 1 (1)
  Nausea, number of AEs: 1 (1)
  Rash (all rash terms collated), number of AEs: 4 (4)
  Stomatitis, number of AEs: 0 (0)
  Vomiting, number of AEs: 0 (0)
200mg QW, G3, all cycles
  Anorexia, number of AEs: 0 (0)
  Dermatitis acneiform, number of AEs: 1^c (1)
  Diarrhea, number of AEs: 0 (0)
  Dry skin, number of AEs: 0 (0)
  Dysgeusia, number of AEs: 0 (0)
  Fatigue, number of AEs: 0 (0)
  Nausea, number of AEs: 0 (0)
  Pruritus, number of AEs: 0 (0)
  Rash (all rash terms collated), number of AEs: 3^c (3)
  Stomatitis, number of AEs: 0 (0)
  Vomiting, number of AEs: 0 (0)
200mg QW, G3, cycle 1
  Anorexia, number of AEs: 0 (0)
